Data reported in ChEMBL document CHEMBL1122923, “Structural features of imidazole derivatives that enhance styrene oxide hydrolase activity in rat hepatic microsomes” (J Med Chem, 1985).

Assays:
Rattus norvegicus [1] = organism: Rattus norvegicus; test: Maximum enhancement of styrene oxide hydrolase activity was reported at compound concentration of 5e-3 M
[2] = Partition coefficient (logP); format: physicochemical; conditions: octanol/water
[3] = molecular target: T1, Epoxide hydrolase 1 (Rattus norvegicus) (UniProt P07687); test: (§1) Enhancement of epoxide hydrolase activity
T1 sequence (whole entry): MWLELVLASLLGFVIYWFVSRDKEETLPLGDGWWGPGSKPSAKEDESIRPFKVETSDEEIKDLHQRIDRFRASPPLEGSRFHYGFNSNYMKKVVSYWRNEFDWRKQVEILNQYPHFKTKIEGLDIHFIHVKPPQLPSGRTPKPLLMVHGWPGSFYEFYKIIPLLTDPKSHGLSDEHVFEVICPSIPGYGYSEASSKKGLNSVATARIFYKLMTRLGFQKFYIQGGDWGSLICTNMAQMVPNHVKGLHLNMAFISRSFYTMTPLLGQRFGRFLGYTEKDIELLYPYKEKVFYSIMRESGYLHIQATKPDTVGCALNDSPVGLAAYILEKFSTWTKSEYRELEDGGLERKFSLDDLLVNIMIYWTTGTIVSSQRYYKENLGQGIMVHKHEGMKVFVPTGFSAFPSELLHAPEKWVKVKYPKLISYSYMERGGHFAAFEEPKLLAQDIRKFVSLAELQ
Summary of the method: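 Microsomes from untreated rats, or rats given PB 80 mg/kg or 3MC 40 mg/kg ip daily for 3 days; 0.1-0.2 mg protein, 0.25 M Tris-Cl pH 8.7, 0.03% Tween-80. Value is the ratio of activity with to without derivative; mean ± SD, 3-4 rats.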

[4] = molecular target: T1, Epoxide hydrolase 1 (Rattus norvegicus); test: Enhanced styrene oxide hydrolase activity pH 8.7; format: functional
Summary of the method: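 Imidazoles were added from aqueous solution, with diluted HCl or solvent in reference tubes, and incubated 10 min at 37 °C. Hexane stopped the reaction; tubes were run in duplicate. E100 (the concentration giving a 100% rise) came from the linear concentration-effect plot; mean ± SD over n rats.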

Rattus norvegicus [5] = organism: Rattus norvegicus; test: Maximum enhancement of styrene oxide hydrolase activity was reported at compound concentration of 1e-3 M
Rattus norvegicus [6] = organism: Rattus norvegicus; test: Enhancement of styrene hydrolase activity was determined in male wistar rat hepatic microsomes given to 3-methylcholanthrene treated rats.; conditions: Liver
Summary of the method: (§2)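 Male Wistar rats were pretreated ip with 3-methylcholanthrene 40 mg/kg daily for 3 days; washed liver microsomes were then prepared. Reported as activity ratio ± SD, n = 3-4 or individual.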

Rattus norvegicus [7] = organism: Rattus norvegicus; test: Enhancement of styrene hydrolase activity was determined in male wistar rat hepatic microsomes given to untreated rats.; conditions: Liver
Summary of the method: (§3)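 Hepatic microsomes (washed) from untreated male Wistar rats (200 ± 20 g). Incubation: 0.25 M Tris-Cl pH 8.7, 0.03% Tween-80, 0.1-0.2 mg protein, 37 °C, 10 min, stopped with hexanes, duplicate tubes. Enhancement is the activity ratio with/without derivative, mean ± SD of 3-4 rats.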

Rattus norvegicus [8] = organism: Rattus norvegicus; test: Enhancement of styrene hydrolase activity was determined in male wistar rat hepatic microsomes given to phenobarbital treated rats.; conditions: Liver
Summary of the method: (§4)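 Rats were given phenobarbital 80 mg/kg ip daily for 3 days before washed hepatic microsomes were prepared. Ratio of activity with vs without derivative, from 3-4 rats or individual values.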

Rattus norvegicus [9] = organism: Rattus norvegicus; test: Enhancement of styrene hydrolase activity was determined in male wistar rat hepatic microsomes given to phenobarbital treated rats; conditions: Liver; summary of the method: as §4
Rattus norvegicus [10] = organism: Rattus norvegicus; test: Maximum enhancement of styrene oxide hydrolase activity was reported at compound concentration of 1e-2M
Rattus norvegicus [11] = organism: Rattus norvegicus; test: Enhancement of styrene hydrolase activity was determined in male wistar rat hepatic microsomes given to 3-methylcholanthrene treated rats; conditions: Liver; summary of the method: as §2
Rattus norvegicus [12] = organism: Rattus norvegicus; test: Enhancement of styrene hydrolase activity was determined in male wistar rat hepatic microsomes given to untreated rats; conditions: Liver; summary of the method: as §3
Rattus norvegicus [13] = organism: Rattus norvegicus; test: Maximum enhancement of styrene oxide hydrolase activity was reported at compound concentration of 1e-1M
[14] = molecular target: T1, Epoxide hydrolase 1 (Rattus norvegicus); test: as §1; remark: listed apart in the source
Summary of the method: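 Microsomes from untreated rats with a concentration series of N-1-substituted imidazoles added from aqueous solution. Styrene oxide hydrolysis in 0.25 M Tris-Cl pH 8.7, 0.03% Tween-80, 10 min, duplicate tubes, no-tissue blanks. E100 is the concentration giving 100% enhancement, read from the linear concentration-effect range using at least three concentrations on each side. Mean ± SD over individual rats.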

Rattus norvegicus [15] = organism: Rattus norvegicus; test: Maximum enhancement of styrene oxide hydrolase activity was reported at compound concentration of 5e-4 M
Summary of the method: (§5)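 Washed liver microsomes from untreated male Wistar rats (200 ± 20 g), stored at -20 °C. Tubes (0.145 mL) held 0.25 M Tris-Cl pH 8.7, 0.03% Tween-80, 0.1-0.2 mg microsomal protein and ¹⁴C-styrene oxide. Imidazoles were added from aqueous solution, in duplicate tubes at each concentration. Incubation was 10 min at 37 °C, stopped with hexanes. Maximum enhancement is the highest activity ratio (with/without additive) observed; mean ± SD over individual rats.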

Rattus norvegicus [16] = organism: Rattus norvegicus; test: Maximum enhancement of styrene oxide hydrolase activity was reported at compound concentration of 5e-2M
Rattus norvegicus [17] = organism: Rattus norvegicus; test: Maximum enhancement of styrene oxide hydrolase activity was reported at compound concentration of 1e-4M; summary of the method: as §5

| SMILES | logP ([2]; read-out: logP) | Log 1/E100 [3] | E100 [4] | other results |
| --- | --- | --- | --- | --- |
| Fc1ccc(-n2ccnc2)cc1 | 1.67 | 3.26 | 550 µM | Max enhancement (Rattus norvegicus [1]): 4.4 |
| O=[N+]([O-])c1ccc(-n2ccnc2)cc1 | 1.19 | 2.4 | 3900 µM | Max enhancement (Rattus norvegicus [5]): 1.3 |
| c1ccc(-c2ncc[nH]2)cc1 |  |  |  | Enhancement (Rattus norvegicus [6]): 2.09; Enhancement (Rattus norvegicus [7]): 2; Enhancement (Rattus norvegicus [8]): 1.99 |
| c1ccc(-n2ccnc2)cc1 | 1.48 | 3.48 | 330 µM | Enhancement (Rattus norvegicus [9]): 3.15; Max enhancement (Rattus norvegicus [10]): 4.7; Enhancement (Rattus norvegicus [11]): 3.75; Enhancement (Rattus norvegicus [12]): 3.34 |
| c1c[nH]cn1 [IMIDAZOLE] | -0.42 |  | 8800 µM | Max enhancement (Rattus norvegicus [13]): 5.1; Log 1/E100 [14]: 2.05 |
| Clc1ccc(COC(Cn2ccnc2)c2ccc(Cl)cc2Cl)c(Cl)c1 (centres undefined) [MICONAZOLE] | 5.84 | 4.08 | 84 µM | Max enhancement (Rattus norvegicus [15]): 3.1 |
| c1ccc(Cn2ccnc2)cc1 [BENZYLIMIDAZOLE] | 2.01 | 3.64 | 230 µM | Max enhancement (Rattus norvegicus [1]): 5.7 |
| Oc1ccc(-n2ccnc2)cc1 | 0.94 | 3.62 | 240 µM | Max enhancement (Rattus norvegicus [5]): 3.8 |
| CCn1ccnc1 | 0.81 |  | 2800 µM | Max enhancement (Rattus norvegicus [16]): 4.6; Log 1/E100 [14]: 2.55 |
| c1ccc(-c2c[nH]cn2)cc1 |  |  |  | Enhancement (Rattus norvegicus [6]): 2.61; Enhancement (Rattus norvegicus [7]): 2.3; Enhancement (Rattus norvegicus [8]): 2.45 |
| CC(=O)N1CCN(c2ccc(OCC3COC(Cn4ccnc4)(c4ccc(Cl)cc4Cl)O3)cc2)CC1 (centres undefined) |  |  | 54 µM | Max enhancement (Rattus norvegicus [5]): 3.3 |
| Cn1ccnc1 [1-METHYLIMIDAZOLE] | 0.28 | 1.94 | 12000 µM | Max enhancement (Rattus norvegicus [16]): 3.9 |
| Clc1ccccc1C(c1ccccc1)(c1ccccc1)n1ccnc1 [CLOTRIMAZOLE] |  |  | 6.2 µM | logP [2]: 6.14; Max enhancement (Rattus norvegicus [17]): 5.4; Log 1/E100 [14]: 5.21 |
| c1ccc(C2NCCN2)cc1 |  |  |  | Enhancement (Rattus norvegicus [9]): 1.11; Enhancement (Rattus norvegicus [11]): 1.15; Enhancement (Rattus norvegicus [12]): 1.19 |
